# ARNT TACC3 PPI: disruptors of human ARNT/TACC3 interaction | inhibition, % at 9.99 µM | 0.66% of 390,000 active | Q9Y6A5 | AlphaScreen His-ARNT PAS-B/GST-TACC3 binding, luminescence; TACC3 fragment carries E629A point mutation;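 active means mean inhibition of replicates at least 50% and at least half of replicates each reaching 50%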;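 further: 0% = complete ARNT plus TACC3 wells and 100% = ARNT alone without TACC3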
# HGIII-sPLA2 inh: Blocks human group III sPLA2 activity. Q9NZ20. QFRET BODIPY PC-A2 liposome hydrolysis, fluorescence. inhibition, % at 12.2 µM. 0.56% of 370,000 active;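 active means inhibition above mean plus 3 SD of compounds lying within the high and low control bounds, cut at about 19% in these data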;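 further: 0% = median of test compound wells and 100% = no enzyme DMSO wells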
# XiGFP reactiv: activators of X-chromosome reactivation in mouse fibroblasts | XiGFP mouse fibroblasts, % GFP-positive cells imaging, 3 d; cells co-treated with 5-aza-dC sensitizer; scaled so ellipticine positive control = 100% | 0.055% of 360,000 active | activation, % at 7.58 µM;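 active means mean normalized replicate activation at least 10% and every replicate at or above 10%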;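 further: 0% = median of on-plate neutral control wells and 100% = ellipticine 6 µM median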
#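 System: SV40-immortalized XiGFP fibroblast cells, line 68-5-11 / Incubation: 3-day compound exposure, then 15 min fixation at room temperature / Compound: single concentration per compound, delivered by pin transfer / Buffer or medium: DMEM plus 5-aza-dC sensitizer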
# SR-BI uptake up: activators of SR-BI mediated HDL lipid uptake. CHO ldlA[mSR-BI] cells, DiI-HDL uptake fluorescence, 3 h; 100 = double the neutral-control signal. activation, % at 12.5 µM. 0.096% of 320,000 active;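 active means mean replicate activation of at least 60% and every replicate at or above 60%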;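 further: 0% = median plate neutral-control signal and 100% = twice that signal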
#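 Assay system: LDL receptor-deficient CHO ldlA cells overexpressing murine SR-BI / Medium: BSA-supplemented, HEPES-buffered Ham's F12, pH 7.4 / Probe or stimulus: DiI-labelled HDL at 10 µg/mL final / Timing: compound with DiI-HDL co-incubation, 3 h at 37 °C / Technique: bottom-read cell fluorescence after medium removal, ex 550/em 595 nm / Measure: HDL uptake via cellular fluorescence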
# NSD2 HMT inh: inhibitors of human histone methyltransferase NSD2; NSD2 peptide methylation, AlphaScreen, 120 min; AID 743445; 0.54% of 310,000 active; O96028; inhibition, % at 12.5 µM; in the data active means inhibition above about 50%
# SR-BI DiI inh: blocks mouse SR-BI lipid uptake from DiI-HDL. Q61009. ldlA[mSR-BI] CHO cells, DiI-HDL uptake fluorescence, 3 h. inhibition, % at 12.5 µM. 0.96% of 320,000 active;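 active means mean replicate inhibition of at least 70% and a set share of replicates each scoring 70 or more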;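 further: 0% = median of neutral control wells and 100% = median of positive control wells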
# Target sequence (Q61009 whole entry, looked up): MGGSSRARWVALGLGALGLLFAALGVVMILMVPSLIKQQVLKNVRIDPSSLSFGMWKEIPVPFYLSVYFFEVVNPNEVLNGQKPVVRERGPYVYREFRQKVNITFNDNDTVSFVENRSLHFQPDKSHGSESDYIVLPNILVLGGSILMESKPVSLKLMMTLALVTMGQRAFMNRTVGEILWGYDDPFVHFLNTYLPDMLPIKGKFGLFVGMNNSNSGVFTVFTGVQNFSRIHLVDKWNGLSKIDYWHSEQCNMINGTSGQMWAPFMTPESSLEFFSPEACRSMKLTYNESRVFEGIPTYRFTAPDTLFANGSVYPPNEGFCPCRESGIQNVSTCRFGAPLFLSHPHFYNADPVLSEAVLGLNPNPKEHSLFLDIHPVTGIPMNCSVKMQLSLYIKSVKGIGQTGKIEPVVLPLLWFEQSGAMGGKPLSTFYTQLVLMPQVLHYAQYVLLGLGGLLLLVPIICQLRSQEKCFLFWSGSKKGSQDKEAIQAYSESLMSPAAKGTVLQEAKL
# AlphaScreen ctr: counter-screen for ARNT/TACC3 inhibitors: AlphaScreen artifacts; shares compounds with ARNT TACC3 PPI; His-ARNT PASB-GST AlphaScreen artifact counter-screen, luminescence; AC50, µM (doses to about 68 µM), for the others: at the top dose activity change, negative = signal decrease; 50% of 1,200 active; AID 651705;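 active means every separate test run was called active for a drop in luminescence, with AC50 within twice the top valid dose, actives reach about 71 µM in these data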
# * = called active by the depositor; . = not tested or not shown; [ ] = remark or other dose. A selection: hits, their analogues and other compounds. The true share with any hit is near 2%.
SMILES,ARNT TACC3 PPI,HGIII-sPLA2 inh,XiGFP reactiv,SR-BI uptake up,NSD2 HMT inh,SR-BI DiI inh,AlphaScreen ctr
O=C(N/N=C/c1cc([N+](=O)[O-])ccc1O)c1ccncc1,57*,7,0,.,-3,.,12µM*
CC(C)CC(=O)NC(=S)NNC(=O)c1ccc([N+](=O)[O-])cc1,29,19,0,-2,0,2,.
CC1(C(=O)OCC(=O)NCc2ccc(Cl)cc2)CC1(Cl)Cl (configuration not stated),-3,1,0,12,-5,-12,.
O=C(N[C@H]1CC[C@H](CCn2cc(-c3ccccn3)nn2)O[C@H]1CO)c1ccccc1,54*,.,0,.,.,.,-10%[38 µM]
O=S(=O)(N[C@H]1CC[C@H](CCn2cc(-c3ccccn3)nn2)O[C@@H]1CO)c1cccc(Cl)c1,109*,.,0,.,.,.,49µM*
C/C=C/c1ccc([C@H]2[C@@H](CO)N(Cc3ccccn3)[C@@H]2CNC(C)=O)cc1,30*,.,0,.,.,.,-11%[42 µM]
O=[N+]([O-])c1cccc(/C=C2\CCc3cnn(C4CCS(=O)(=O)C4)c32)c1 (configuration not stated),.,5,0,.,-2,.,.
CCOC(=O)c1sc(NC(=O)CSc2nc(C)cc(C)c2C#N)c(C#N)c1C,-6,-1,.,-19,-5,19,.
CCOc1cc(C(=O)NC2CC(C)(C)NC(C)(C)C2)cc(OCC)c1OCC,53*,-2,0,7,1,-7,-2%
O=C(CCN=C1NS(=O)(=O)c2ccccc21)Nc1ccc(F)cc1Cl,-34,-1,0,3,-3,-3,.
CCOc1cc(/C=N/NC(=O)CSc2cccc3cccnc23)ccc1O,63*,-4,0,-14,-1,14,-31%
Cc1[nH]c(=O)[nH]c(=O)c1/C=N/NC(=O)[C@H](C)NC(=O)OC(C)(C)C,54*,14,.,.,-2,.,-4%
O=C(c1ccccn1)N1CC[C@@H]2[C@H]1c1cc(Br)ccc1N[C@@H]2CO,69*,.,0,.,.,.,53µM*
O=C(N[C@@H](Cc1cccnc1)C(=O)N1CCC[C@H]1C(=O)NCCc1ccccc1Cl)C1CCCC1,.,-1,1,.,.,.,.
COc1ccc(NC(=O)N[C@H]2CC[C@H](CCn3cc(-c4ccccn4)nn3)O[C@@H]2CO)cc1,20*,.,-1,.,.,.,36µM*
COc1ccc2[nH]c3c(c2c1)CCN1C(=O)N([C@@H](C)C(=O)NC2CCCC2)C(=O)[C@]31C,-1,-20,.,-35,.,35,.
C[C@@H]1CN([C@@H](C)CO)C(=O)c2cc(NS(=O)(=O)c3ccccc3)ccc2O[C@@H](C)CCCCO[C@@H]1CN(C)Cc1ccc(C(=O)O)cc1,-2,.,0,.,.,.,.
Nc1nc(-c2ccc([N+](=O)[O-])cc2)c(C(=O)Nc2ccc(Cl)cc2)s1,1,8,.,.,3,.,.
CN(C(=O)COC(=O)c1ccccc1C(=O)N(C)c1ccccc1)c1ccccc1,-15,0,0,4,1,-4,.
CCN(C(=O)COC(=O)c1c2c(nc3ccccc13)CCC2)c1c(N)n(Cc2ccccc2)c(=O)[nH]c1=O,2,-14,0,-48,0,48,.
CC(C)NC(=O)N(C)C[C@H]1Oc2c(NC(=O)c3ccc(-c4nccs4)cc3)cccc2C(=O)N([C@@H](C)CO)C[C@@H]1C,.,.,0,.,.,.,.
c1ccc(CN2CCN(CCCNc3ccc4nnc(-c5ccccc5)n4n3)CC2)cc1,57*,.,.,.,.,.,71µM*
Cc1noc(C)c1S(=O)(=O)Nc1ccc2c(c1)C(=O)N([C@@H](C)CO)C[C@@H](C)[C@H](CN(C)S(=O)(=O)c1ccc(F)cc1)OCCCC[C@H](C)O2,2,.,0,.,.,.,.
O=C(CSc1nnc(-c2ccco2)o1)Nc1ccccc1Cl,-1,1,0,.,-3,-26,.
NC(=O)c1nsc(C(=O)N(c2ccc(F)cc2)C(C(=O)NCC2CCCO2)c2c[nH]c3ccccc23)c1N (configuration not stated),.,-1,.,.,-2,.,.

# Screening results deposited in PubChem BioAssay by several laboratories.
